Legend:
[1] = melting temperature; fluorescence melt of hairpins on a sequencing array, two-state fit, raised by 9.35 °C to match UV melts; conditions: sodium 0.088 M
Summary of the method: (§1)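 Hairpins were imaged by Cy3 fluorescence on a sequenced MiSeq flow cell with annealed Cy3 and quencher oligos, in 50 mM Na-HEPES pH 8.0, 25 mM NaCl, in 2.5 °C steps up to 60 °C. Bootstrapped two-state fits of normalised signals gave melting temperature and folding enthalpy. Four replicates were combined by inverse variance, and fitted temperatures were raised by 9.35 °C to match UV melts.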

[2] = folding enthalpy; higher = less favourable; fluorescence melt of hairpins on a sequencing array, two-state fit; conditions: sodium 0.088 M
Summary of the method: as §1

Row | Sequence | Tm [1] [°C] | folding enthalpy [2] [kcal/mol]
1 | GGAATCGAAAGATCCTCC ((((((....)))..))) | 42.7 | -21.4
2 | GGAATCGGAAACGGTTTC (.((.((....)).)).) | 32.4 | -26.3
3 | GGAATGCGAAAGCACTCC (((.(((....))).))) | 48.3 | -23.6
4 | GGAATGGAAACATTCC ((((((....)))))) | 53.1 | -44.9
5 | GGAATGGGAAACCATTTC (.(((((....))))).) | 42.2 | -34.4
6 | GGAATTGGAAACGATTCC (((((.(....).))))) | 45.6 | -34.4
7 | GGACAAGGAAACCTGTCC (((((.(....).))))) | 47.2 | -31.4
8 | GGACACCGAAAGGTCTCC (((.(((....))).))) | 40 | -23.8
9 | GGACACCGAAAGGTTCC (((.(((....)))))) | 48.6 | -25.6
10 | GGACACGAAAGTGAATCC ((((((....)))..))) | 32.9 | -15.9
11 | GGACACGAAAGTGGGTCC ((((((....)))..))) | 48.7 | -19.9
12 | GGACACGGAAACATGTCC (((((.(....).))))) | 44 | -33
13 | GGACACGGAAACGTGCCC ((.((((....)))).)) | 54.5 | -27.9
14 | GGACAGCGAAAGCTCTCC (((.(((....))).))) | 38.4 | -18.3
15 | GGACAGGGAAACCTGCCC ((.((((....)))).)) | 48.2 | -22.3
16 | GGACATGAAAATGTCC ((((((....)))))) | 61.7 | -34.7
17 | GGACATGGAAACATGCCC ((.((((....)))).)) | 47.4 | -23.4
18 | GGACCACCGAAAGGTTCC (((..(((....)))))) | 29.6 | -11.2
19 | GGACCAGCGAAAGCTTCC (((..(((....)))))) | 25.2 | -10.3
20 | GGACCAGGAAACTGATCC (((.(((....))).))) | 40.3 | -34.2
21 | GGACCCACGAAAGTGTCC (((..(((....)))))) | 36.4 | -14.4
22 | GGACCCCGAAAGGGATCC (((.(((....))).))) | 55.3 | -26.9
23 | GGACCCGCGAAAGCGTCC (((..(((....)))))) | 36.7 | -12.4

Row | Sequence | Tm [1] [°C] | folding enthalpy [2] [kcal/mol]
24 | GGACCGCGAAAGCGATCC (((.(((....))).))) | 59 | -27.9
25 | GGACCGGCGAAAGCCTCC (((..(((....)))))) | 27.5 | -10.2
26 | GGACCGGGAAACCAGTCC ((((.((....)).)))) | 47.3 | -23.4
27 | GGACCGGGAAACCGGTTC (.(((((....))))).) | 59 | -22.3
28 | GGACCGGGAAACTGGTCC (((((.(....).))))) | 58.2 | -44.9
29 | GGACCTCGAAAGAGTTCC (((.(((....))).))) | 45 | -27.2
30 | GGACCTGGAAACAAGTCC ((((.((....)).)))) | 38.7 | -23.5
31 | GGACGACGAAAGTCTTCC (((.(((....))).))) | 48.9 | -27.1
32 | GGACGAGAAATCGTCC ((((((....)))))) | 60.2 | -47
33 | GGACGCGAAAGCGAGTCC ((((((....)))..))) | 55.4 | -21
34 | GGACGCGAAAGCGATTCC ((((((....)))..))) | 36.5 | -11
35 | GGACGCGAAAGCGCATCC ((((((....)))..))) | 34.5 | -10.1
36 | GGACGCGAAAGCGCCTCC ((((((....)))..))) | 60.2 | -11.6
37 | GGACGCGAAAGCGGGTCC ((((((....)))..))) | 54.2 | -14
38 | GGACGTCGAAAGACATCC (((.(((....))).))) | 47.3 | -26.5
39 | GGACGTCGAAAGACCTCC (((.(((....))).))) | 41.2 | -22.3
40 | GGACTACCGAAAGGTTCC (((..(((....)))))) | 32.8 | -11.2
41 | GGACTCGAAAGAGACTCC ((((((....)))..))) | 36 | -11.6
42 | GGACTCGAAAGAGATTCC ((((((....)))..))) | 25.6 | -11.3
43 | GGACTCGAAAGAGCGTCC ((((((....)))..))) | 32 | -16
44 | GGACTCGCGAAAGCGTCC (((..(((....)))))) | 39.1 | -13.1
45 | GGACTCGGAAACGAGTTC (.(((((....))))).) | 53.6 | -38.3
46 | GGACTCGGAAACGGGTTC (.((.((....)).)).) | 40.2 | -25.7

Row | Sequence | Tm [1] [°C] | folding enthalpy [2] [kcal/mol]
47 | GGACTGCCGAAAGGCTCC (((..(((....)))))) | 34.7 | -10.2
48 | GGACTGCGAAAGCATCC (((.(((....)))))) | 41.8 | -13.5
49 | GGACTGCGAAAGCATTCC (((.(((....))).))) | 48.5 | -29.8
50 | GGACTGGGAAACCAATCC (((.(((....))).))) | 36 | -28
51 | GGACTGGGAAACCAGCCC ((.((((....)))).)) | 50.4 | -20.5
52 | GGACTGTCGAAAGACTCC (((..(((....)))))) | 21.5 | -5.54
53 | GGACTTCGAAAGAAATCC (((.(((....))).))) | 37.3 | -26.6
54 | GGACTTGGAAACAAATCC (((.(((....))).))) | 35.3 | -12.4
55 | GGACTTGGAAACGAGTTC (.(((.(....).))).) | 32.9 | -21.5
56 | GGAGAACCGAAAGGTTCC (((..(((....)))))) | 43.1 | -9.16
57 | GGAGAACGAAAGTTGTCC (((.(((....))).))) | 51.5 | -34.6
58 | GGAGAAGAAATTCTCC ((((((....)))))) | 47.7 | -27.7
59 | GGAGAAGGAAACTTCCCC ((.((((....)))).)) | 35.2 | -16.8
60 | GGAGAATCGAAAGATTCC (((..(((....)))))) | 38.1 | -15.8
61 | GGAGACCGAAAGGTTCC (((.(((....)))))) | 48 | -22.5
62 | GGAGACGAAAGTCATCC ((((((....))).))) | 45.5 | -17.3
63 | GGAGACGAAAGTCGCTCC ((((((....)))..))) | 42.4 | -13
64 | GGAGACGAAAGTCGGTCC ((((((....)))..))) | 39.8 | -12.3
65 | GGAGAGAAATCTCC (((((....))))) | 45.1 | -18.4
66 | GGAGATGGAAACATCTCC (((((((....))))))) | 65 | -38
67 | GGAGCAGGAAACCACTCC ((((..(....)..)))) | 27.1 | -11.5
68 | GGAGCAGGAAACTACTCC ((((.((....)).)))) | 41.1 | -27.4
69 | GGAGCAGGAAACTGCCCC ((.((((....)))).)) | 49.7 | -17.4

Row | Sequence | Tm [1] [°C] | folding enthalpy [2] [kcal/mol]
70 | GGAGCCGAAAGGCATCC ((((((....))).))) | 53.8 | -14.2
71 | GGAGCCGAAAGGCATTCC ((((((....)))..))) | 33.1 | -10.3
72 | GGAGCCGAAAGGCGTCC ((((((....))).))) | 53.4 | -9.6
73 | GGAGCCGAAAGGCTATCC ((((((....)))..))) | 38.2 | -8.64
74 | GGAGCCGAAAGGCTCTCC ((((((....)))..))) | 56.5 | -7.29
75 | GGAGCCGAAAGGCTGTCC ((((((....)))..))) | 41 | -8.93
76 | GGAGCCGAAAGGCTTCC ((((((....))).))) | 60.3 | -14.6
77 | GGAGCCGGAAACAGCTCC (((((.(....).))))) | 51.3 | -27.7
78 | GGAGCCGGAAACGGCTTC (.(((((....))))).) | 60.8 | -15
79 | GGAGCCGGAAACGGTTCC (((.(((....))).))) | 58.5 | -45.1
80 | GGAGCCTCGAAAGAGTCC (((..(((....)))))) | 25.9 | -9.23
81 | GGAGCGCGAAAGCGTCC (((.(((....)))))) | 52.1 | -13.9
82 | GGAGCGGCGAAAGCCTCC (((..(((....)))))) | 39.5 | -13.8
83 | GGAGCTGCGAAAGCATCC (((..(((....)))))) | 32.4 | -9.48
84 | GGAGCTGGAAACAGCCCC ((.((((....)))).)) | 54.3 | -24.2
85 | GGAGCTGGAAACAGTTCC (((.(((....))).))) | 50 | -37
86 | GGAGGAGGAAACTTCTCC ((((.((....)).)))) | 45.2 | -35.9
87 | GGAGGCGAAAGCCAATCC ((((((....)))..))) | 33.6 | -10.4
88 | GGAGGCGGAAACGCCTTC (.(((((....))))).) | 57.5 | -14.9
89 | GGAGGCGGAAACGTCTCC ((((.((....)).)))) | 58.9 | -49.2
90 | GGAGGGCGAAAGCCATCC (((.(((....))).))) | 66.3 | -33.8
91 | GGAGGGTCGAAAGACTCC (((..(((....)))))) | 39.5 | -14.3

— the array DNA melting data of Ke et al. (doi:10.1101/2024.01.08.574731)
